Experimental data from ChEMBL document CHEMBL4393708, “Pyridinylimidazoles as dual glycogen synthase kinase 3β/p38α mitogen-activated protein kinase inhibitors” (Eur J Med Chem, 2019).
In brackets after ≈: the same amount, converted by molar mass.

Assays:
[1] = target: Mitogen-activated protein kinase 1 (Homo sapiens) (UniProt P28482); test: Inhibition of human recombinant ERK2 at 1 uM using Ulight-CFFKNIVTPRTPPPSQGK-amide as substrate measured after 15 mins in presence of ATP by LANCE assay relative to control
How it was run: (§1)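 Kinase panel run by an outside provider (Eurofins Cerep) in a LANCE assay, single test concentration of 1 µM, results as percent inhibition.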

[2] = target: Mitogen-activated protein kinase 8 (Homo sapiens) (UniProt P45983); test: Inhibition of human recombinant JNK1 at 1 uM using Ulight-CFFKNIVTPRTPPPSQGK-amide as substrate measured after 60 mins in presence of ATP by LANCE assay relative to control; how it was run: as §1
[3] = target: T1, Glycogen synthase kinase-3 beta (Homo sapiens, UniProt P49841); test: Competitive inhibition of human recombinant full length GSK3beta using YRRAAVPPSPSLSRHSSPHQ(pS)EDEEE as substrate preincubated with enzyme for 10 mins followed by substrate and 25 uM ATP addition measured after 60 mins by ADP-Glo luminescence assay
How it was run: (§2)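 Compounds in serial dilutions were preincubated with kinase for 10 min at rt. Substrate/ATP was then added and the reaction ran 60 min at rt. ADP-Glo reagent 60 min, detection reagent 30 min, then luminescence read (500 ms integration).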
Target sequence in this assay (P49841 whole entry): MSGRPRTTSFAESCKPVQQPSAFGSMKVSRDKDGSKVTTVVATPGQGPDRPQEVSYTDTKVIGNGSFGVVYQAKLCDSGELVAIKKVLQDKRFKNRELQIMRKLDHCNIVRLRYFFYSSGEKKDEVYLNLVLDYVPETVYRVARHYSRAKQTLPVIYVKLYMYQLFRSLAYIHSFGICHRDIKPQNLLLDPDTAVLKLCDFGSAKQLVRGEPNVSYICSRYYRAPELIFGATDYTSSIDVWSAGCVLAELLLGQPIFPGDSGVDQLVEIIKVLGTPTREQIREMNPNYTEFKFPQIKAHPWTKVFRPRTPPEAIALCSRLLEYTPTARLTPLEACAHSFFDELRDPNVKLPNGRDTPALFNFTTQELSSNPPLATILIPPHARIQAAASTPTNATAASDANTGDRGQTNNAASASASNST

[4] = Solubility of the compound in PBS buffer at pH 7.8 after 1 hr by HPLC analysis; assay type: physicochemical
[5] = target: Glycogen synthase kinase-3 alpha (Homo sapiens, UniProt P49840); test: Inhibition of human recombinant full length GSK3alpha using YRRAAVPPSPSLSRHSSPHQ(pS)EDEEE as substrate preincubated with enzyme for 10 mins followed by substrate and 25 uM ATP addition measured after 60 mins by ADP-Glo luminescence assay
How it was run: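 Recombinant human GSK3α at 0.50 ng/µL, 25 µM ATP, 0.2 µg/µL substrate G50-58, serial compound dilutions. Kinase was preincubated with compound 10 min at rt, then run 60 min at rt after substrate/ATP addition. ADP-Glo reagent 60 min, detection reagent 30 min, luminescence read. Uninhibited-kinase and ATP/substrate-only controls were included.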

[6] = target: RAC-alpha serine/threonine-protein kinase (Homo sapiens) (UniProt P31749); test: Inhibition of recombinant human AKT1 at 1 uM using CREBtide as substrate measured after 60 mins in presence of ATP by LANCE assay relative to control
[7] = target: T2, Mitogen-activated protein kinase 14 (Homo sapiens, UniProt Q16539); test: Inhibition of human recombinant SAPK2A at 1 uM using Ulight-CFFKNIVTPRTPPPSQGK-amide as substrate measured after 30 mins in presence of ATP by LANCE assay relative to control; how it was run: as §1
[8] = target: Interleukin-1 receptor-associated kinase 4 (Homo sapiens) (UniProt Q9NWZ3); test: Inhibition of human recombinant IRAK4 at 1 uM using Ulight-FLGFTYVAP as substrate measured after 90 mins in presence of ATP by LANCE assay relative to control; how it was run: as §1
[9] = target: Serine/threonine-protein kinase Nek2 (Homo sapiens) (UniProt P51955); test: Inhibition of human recombinant NEK2 at 1 uM using Ulight-FLGFTYVAP as substrate measured after 60 mins in presence of ATP by LANCE assay relative to control; how it was run: as §1
[10] = Drug uptake in RjOrl:Swiss CD-1 mouse brain at 10 mg/kg, iv administered as single dose measured after 2 hrs by LC-MS analysis; assay type: ADME, organism-based; conditions: read-out: Drug uptake
How it was run: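 Adult male RjOrl:Swiss CD-1 mice got one intravenous dose of 10 mg/kg. Plasma was sampled at 10, 30 and 120 min. After the last sample the mice were sacrificed and brains dissected. Blood and brain samples were prepared and analysed by LC-MS for parent and sulfoxide metabolite; brain levels reported as ng/g.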

[11] = target: Inhibitor of nuclear factor kappa-B kinase subunit alpha (Homo sapiens) (UniProt O15111); test: Inhibition of human recombinant IKKalpha at 1 uM using Ulight-IKappaB-alpha as substrate measured after 30 mins in presence of ATP by LANCE assay relative to control; how it was run: as §1
[12] = target: Rho-associated protein kinase 1 (Homo sapiens) (UniProt Q13464); test: Inhibition of human recombinant ROCK1 at 1 uM using Ulight-RRRSLLE as substrate measured after 20 mins in presence of ATP by LANCE assay relative to control; how it was run: as §1
[13] = target: Hepatocyte growth factor receptor (Homo sapiens) (UniProt P08581); test: Inhibition of human recombinant MET at 1 uM using Ulight-CAGAGAIETDKEYYTVKD as substrate measured after 60 mins in presence of ATP by LANCE assay relative to control; how it was run: as §1
[14] = target: T2, Mitogen-activated protein kinase 14; test: Inhibition of p38alpha MAPK (unknown origin) using ATF-2 as substrate after 1 hr by ELISA
[15] = target: Serine/threonine-protein kinase Chk2 (Homo sapiens) (UniProt O96017); test: Inhibition of human recombinant CHK2 at 1 uM using CREBtide as substrate incubated for 15 mins in presence of ATP by LANCE assay relative to control; how it was run: as §1
[16] = target: Protein kinase C beta type (Homo sapiens) (UniProt P05771); test: Inhibition of human recombinant PKCbeta at 1 uM using CREBtide as substrate measured after 15 mins in presence of ATP by LANCE assay relative to control; how it was run: as §1
[17] = Metabolic stability in human liver microsomes assessed as parent compound remaining after 120 mins by LC-MS analysis relative to control; assay type: ADME, Microsome; conditions: read-out: Stability
[18] = Metabolic stability in human liver microsomes assessed as parent compound remaining after 240 mins by LC-MS analysis relative to control; assay type: ADME, Microsome; conditions: read-out: Stability
[19] = target: T1, Glycogen synthase kinase-3 beta; test: Inhibition of human recombinant GSK3beta at 1 uM using Ulight-CFFKNIVTPRTPPPSQGK-amide as substrate measured after 90 mins in presence of ATP by LANCE assay relative to control; how it was run: as §1
[20] = target: Fibroblast growth factor receptor 3 (Homo sapiens) (UniProt P22607); test: Inhibition of human recombinant FGFR3 at 1 uM using Ulight-CAGAGAIETDKEYYTVKD as substrate measured after 90 mins in presence of ATP by LANCE assay relative to control; how it was run: as §1
[21] = target: T1, Glycogen synthase kinase-3 beta; test: Competitive inhibition of human recombinant full length GSK3beta using YRRAAVPPSPSLSRHSSPHQ(pS)EDEEE as substrate preincubated with enzyme for 10 mins followed by substrate and 500 uM ATP addition measured after 60 mins by ADP-Glo luminescence assay
How it was run: as §2, with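 “Recombinant human GSK3β at 0.58 ng/µL with 0.2 µg/µL substrate G50-58; ATP at 25 µM, 100 µM or 500 µM, each as its line states. Compounds” for “Compounds”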
Target sequence in this assay (P49841 whole entry): as the sequence (P49841 whole entry) above

[22] = Metabolic stability in human liver microsomes assessed as parent compound remaining after 20 mins by LC-MS analysis relative to control; assay type: ADME, Microsome; conditions: read-out: Stability
[23] = target: Serine/threonine-protein kinase PLK1 (Homo sapiens) (UniProt P53350); test: Inhibition of human recombinant PLK1 at 1 uM using Ulight-FLGFTYVAP as substrate measured after 60 mins in presence of ATP by LANCE assay relative to control; how it was run: as §1
Sequence of Serine/threonine-protein kinase PLK1 (Homo sapiens) (P53350 whole entry): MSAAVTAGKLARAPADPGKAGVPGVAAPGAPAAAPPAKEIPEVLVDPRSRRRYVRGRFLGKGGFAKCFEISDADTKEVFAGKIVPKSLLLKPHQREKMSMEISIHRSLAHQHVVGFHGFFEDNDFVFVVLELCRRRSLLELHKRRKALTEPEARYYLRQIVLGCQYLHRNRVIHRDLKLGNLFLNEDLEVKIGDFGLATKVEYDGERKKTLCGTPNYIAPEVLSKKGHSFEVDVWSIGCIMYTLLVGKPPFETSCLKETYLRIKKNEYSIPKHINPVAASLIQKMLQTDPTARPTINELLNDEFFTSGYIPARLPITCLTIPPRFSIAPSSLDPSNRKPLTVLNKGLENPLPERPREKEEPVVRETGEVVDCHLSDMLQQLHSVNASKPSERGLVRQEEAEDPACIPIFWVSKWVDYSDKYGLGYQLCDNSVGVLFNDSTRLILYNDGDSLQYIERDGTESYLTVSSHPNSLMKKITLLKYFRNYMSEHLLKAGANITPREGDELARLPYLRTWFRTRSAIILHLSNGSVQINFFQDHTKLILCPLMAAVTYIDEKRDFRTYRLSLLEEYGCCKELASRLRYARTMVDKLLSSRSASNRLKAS

T2 sequence (Q16539 whole entry): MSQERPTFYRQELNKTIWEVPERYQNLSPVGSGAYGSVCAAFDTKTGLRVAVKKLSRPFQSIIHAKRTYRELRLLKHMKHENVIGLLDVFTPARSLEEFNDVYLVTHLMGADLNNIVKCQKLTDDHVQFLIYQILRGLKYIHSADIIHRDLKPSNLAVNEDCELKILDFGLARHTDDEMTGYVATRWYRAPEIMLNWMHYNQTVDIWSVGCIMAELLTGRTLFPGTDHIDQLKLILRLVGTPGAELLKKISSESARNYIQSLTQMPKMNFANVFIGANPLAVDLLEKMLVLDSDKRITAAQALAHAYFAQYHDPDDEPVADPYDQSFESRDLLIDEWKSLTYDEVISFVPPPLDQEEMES
Sequence of RAC-alpha serine/threonine-protein kinase (Homo sapiens) (P31749 whole entry): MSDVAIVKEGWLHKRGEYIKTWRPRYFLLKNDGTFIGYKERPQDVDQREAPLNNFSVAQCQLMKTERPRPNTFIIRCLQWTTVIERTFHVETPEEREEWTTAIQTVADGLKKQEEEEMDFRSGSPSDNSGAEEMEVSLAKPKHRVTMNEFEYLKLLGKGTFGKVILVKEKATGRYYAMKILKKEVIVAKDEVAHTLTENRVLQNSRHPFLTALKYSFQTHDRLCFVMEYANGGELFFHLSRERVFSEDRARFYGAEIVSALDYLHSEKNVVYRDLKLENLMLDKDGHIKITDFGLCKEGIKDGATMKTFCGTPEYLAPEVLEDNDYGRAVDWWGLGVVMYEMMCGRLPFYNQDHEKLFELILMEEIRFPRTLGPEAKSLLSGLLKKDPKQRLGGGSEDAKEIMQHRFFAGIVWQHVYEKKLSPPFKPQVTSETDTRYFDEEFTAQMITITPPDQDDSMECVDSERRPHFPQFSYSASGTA
Sequence of Interleukin-1 receptor-associated kinase 4 (Homo sapiens) (Q9NWZ3 whole entry): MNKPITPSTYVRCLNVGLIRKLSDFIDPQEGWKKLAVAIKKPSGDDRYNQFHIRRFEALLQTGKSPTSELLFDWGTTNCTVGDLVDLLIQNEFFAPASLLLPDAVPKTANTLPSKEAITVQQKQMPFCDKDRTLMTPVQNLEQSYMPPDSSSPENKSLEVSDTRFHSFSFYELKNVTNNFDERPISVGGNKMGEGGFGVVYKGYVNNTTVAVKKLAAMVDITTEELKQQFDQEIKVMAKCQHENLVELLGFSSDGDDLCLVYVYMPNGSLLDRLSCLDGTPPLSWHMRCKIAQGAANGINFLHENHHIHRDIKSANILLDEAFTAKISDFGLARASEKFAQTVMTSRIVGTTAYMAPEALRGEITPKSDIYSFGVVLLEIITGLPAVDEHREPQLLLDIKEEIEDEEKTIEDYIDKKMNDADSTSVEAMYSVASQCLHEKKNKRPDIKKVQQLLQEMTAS
Sequence of Inhibitor of nuclear factor kappa-B kinase subunit alpha (Homo sapiens) (O15111 whole entry): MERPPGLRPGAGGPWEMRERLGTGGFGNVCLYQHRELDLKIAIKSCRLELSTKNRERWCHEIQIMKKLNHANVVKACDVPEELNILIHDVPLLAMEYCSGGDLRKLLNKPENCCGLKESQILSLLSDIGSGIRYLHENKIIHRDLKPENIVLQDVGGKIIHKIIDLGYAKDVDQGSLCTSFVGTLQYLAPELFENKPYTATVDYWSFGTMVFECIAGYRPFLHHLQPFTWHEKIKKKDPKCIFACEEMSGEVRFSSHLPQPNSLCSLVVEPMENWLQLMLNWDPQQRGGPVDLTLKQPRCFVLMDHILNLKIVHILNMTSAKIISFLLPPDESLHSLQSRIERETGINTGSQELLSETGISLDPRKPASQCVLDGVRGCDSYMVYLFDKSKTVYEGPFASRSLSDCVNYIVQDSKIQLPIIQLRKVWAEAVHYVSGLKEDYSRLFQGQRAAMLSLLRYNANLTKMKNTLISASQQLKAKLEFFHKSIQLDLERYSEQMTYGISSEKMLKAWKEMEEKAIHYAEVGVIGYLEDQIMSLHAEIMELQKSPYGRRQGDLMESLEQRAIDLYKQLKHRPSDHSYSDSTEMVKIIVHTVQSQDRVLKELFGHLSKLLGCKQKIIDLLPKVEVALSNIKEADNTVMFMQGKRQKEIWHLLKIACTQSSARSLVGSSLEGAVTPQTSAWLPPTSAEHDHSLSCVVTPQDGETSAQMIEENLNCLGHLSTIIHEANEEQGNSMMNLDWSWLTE
Sequence of Glycogen synthase kinase-3 alpha (P49840 whole entry): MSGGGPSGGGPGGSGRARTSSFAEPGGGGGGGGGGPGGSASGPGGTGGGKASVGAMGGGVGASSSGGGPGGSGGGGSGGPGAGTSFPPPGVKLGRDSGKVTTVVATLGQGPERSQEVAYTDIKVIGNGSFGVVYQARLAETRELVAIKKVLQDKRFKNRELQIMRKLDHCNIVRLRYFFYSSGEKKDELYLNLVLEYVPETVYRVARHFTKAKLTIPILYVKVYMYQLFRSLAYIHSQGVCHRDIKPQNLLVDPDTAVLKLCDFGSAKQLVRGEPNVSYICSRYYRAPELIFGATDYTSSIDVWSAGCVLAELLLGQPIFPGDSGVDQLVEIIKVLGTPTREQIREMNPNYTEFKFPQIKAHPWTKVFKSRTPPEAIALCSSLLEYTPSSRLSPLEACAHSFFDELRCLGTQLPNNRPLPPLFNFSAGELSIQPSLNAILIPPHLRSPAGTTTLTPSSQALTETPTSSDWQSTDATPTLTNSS
Sequence of Mitogen-activated protein kinase 1 (Homo sapiens) (P28482 whole entry): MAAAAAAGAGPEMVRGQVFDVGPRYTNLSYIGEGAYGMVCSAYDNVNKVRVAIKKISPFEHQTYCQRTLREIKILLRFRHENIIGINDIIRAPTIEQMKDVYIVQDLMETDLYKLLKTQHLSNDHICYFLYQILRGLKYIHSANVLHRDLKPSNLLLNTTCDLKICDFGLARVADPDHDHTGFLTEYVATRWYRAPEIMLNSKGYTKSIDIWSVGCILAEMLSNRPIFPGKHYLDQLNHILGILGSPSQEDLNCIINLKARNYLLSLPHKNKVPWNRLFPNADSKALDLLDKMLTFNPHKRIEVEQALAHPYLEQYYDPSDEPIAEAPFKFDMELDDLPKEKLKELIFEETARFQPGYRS
Sequence of Serine/threonine-protein kinase Chk2 (Homo sapiens) (O96017 whole entry): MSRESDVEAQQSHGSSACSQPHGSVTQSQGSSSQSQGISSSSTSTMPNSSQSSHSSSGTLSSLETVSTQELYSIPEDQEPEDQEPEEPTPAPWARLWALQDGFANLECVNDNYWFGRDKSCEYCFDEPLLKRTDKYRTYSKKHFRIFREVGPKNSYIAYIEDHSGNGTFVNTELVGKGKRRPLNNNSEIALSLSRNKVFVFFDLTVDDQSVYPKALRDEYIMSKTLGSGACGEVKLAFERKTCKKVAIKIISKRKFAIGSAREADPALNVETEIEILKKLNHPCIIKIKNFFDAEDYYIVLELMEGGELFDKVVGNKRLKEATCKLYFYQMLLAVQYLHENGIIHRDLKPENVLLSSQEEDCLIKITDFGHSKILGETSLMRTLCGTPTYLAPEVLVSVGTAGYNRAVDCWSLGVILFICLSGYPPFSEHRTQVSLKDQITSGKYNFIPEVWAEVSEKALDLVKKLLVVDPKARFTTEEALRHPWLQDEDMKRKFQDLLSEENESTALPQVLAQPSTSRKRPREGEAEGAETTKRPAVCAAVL
Sequence of Serine/threonine-protein kinase Nek2 (Homo sapiens) (P51955 whole entry): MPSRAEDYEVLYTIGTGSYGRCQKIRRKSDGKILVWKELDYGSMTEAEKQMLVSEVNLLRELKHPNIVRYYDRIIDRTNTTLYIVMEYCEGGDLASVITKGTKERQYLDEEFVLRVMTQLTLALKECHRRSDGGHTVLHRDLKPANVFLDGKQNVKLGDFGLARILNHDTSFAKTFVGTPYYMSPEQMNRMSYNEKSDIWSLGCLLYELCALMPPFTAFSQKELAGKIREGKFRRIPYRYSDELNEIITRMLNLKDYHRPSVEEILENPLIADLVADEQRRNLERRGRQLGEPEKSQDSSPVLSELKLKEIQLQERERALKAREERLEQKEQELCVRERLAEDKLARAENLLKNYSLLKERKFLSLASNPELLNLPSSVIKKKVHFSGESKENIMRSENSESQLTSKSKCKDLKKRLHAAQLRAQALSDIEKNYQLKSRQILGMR

## CCc1nc(-c2ccc(F)cc2)c(-c2ccnc(NC(=O)C3CC3)c2)[nH]1
[1]
  inhibition: 10.9%
[2]
  inhibition: 78.3%
[3]
  IC50: 35 to 45.6 nM
[4]
  solubility at 1 h: 155 µg/mL (≈ 442 µM)
[5]
  IC50: 301 nM
[6]
  inhibition: 2.06%
[7]
  inhibition: 93.6%
[8]
  inhibition: 2.96%
[9]
  inhibition: -1.98%
[10]
  concentration at 2 h: 13.3 ng/g
[11]
  inhibition: -2.16%
[12]
  inhibition: -8.13%
[13]
  inhibition: 54.9%
[14]
  IC50: 16 nM
[15]
  inhibition: -9.7%
[16]
  inhibition: 10.7%
[17]
  remaining at 2 h: 96.4%
[18]
  remaining at 4 h: 98.3%
[19]
  inhibition: 97%
[20]
  inhibition: 64.5%
[21]
  IC50: 492 nM
[22]
  remaining at 20 min: 93.4%
[23]
  inhibition: 2.78%
